Source: PubChem
Sampled rows, rich in hits. Any-hit rate of the full collection: about 1.3%.
Efflux pump mplx: inhibitors of Candida efflux pumps in yeast, primary screen, S. cerevisiae, Nile Red, multiplex. 330,000 compounds, 0.44% hits. S. cerevisiae Candida pump triplex. inhibition, % at 10 µM;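 active = plate passing quality check with inhibition over a set limit, or well fluorescence over plate mean plus 4 SD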;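 also: Nile Red retained in pooled yeast measured as flow cytometry median fluorescence; 0% = buffer negative control and 100% = Enniatin B positive control; higher means more Nile Red kept so more efflux inhibition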
MT1-MMP act inh: blockers of MT1-MMP proenzyme processing, primary screen, HT1080 RFP-PRO-GFP cells, GFP/RFP fluorescence; GFP/RFP ratio fluorescence, overnight; percent of plate control window, DMSO zero; GFP/RFP ratio change, % at 20 µM; 360,000 compounds, 0.061% hits; AID 651647, 2012;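 active = GFP/RFP ratio change of at least 30% with cell ATP level not reduced by more than half and red fluorescence within 50% of control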
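Test system: HT1080 cells expressing an RFP-PRO-GFP fluorescent reporter construct / Compound dosing: single-point 20 µM compound, 1% DMSO / Schedule: cells overnight before dosing, compound overnight, 37 °C, 5% CO2 / Evaluation: GFP/RFP fluorescence ratio / Control set: DMSO and RFP-L50D-GFP cell wells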
HGIII-sPLA2 inh: human group III sPLA2 inhibitors, primary screen, biochemical, QFRET, BODIPY PC-A2 liposome substrate; Group 3 secretory phospholipase A2 (Homo sapiens), Q9NZ20; QFRET BODIPY PC-A2 liposome hydrolysis, fluorescence; inhibition, % at 12.2 µM; 370,000 compounds, 0.56% hits; AID 743126, 2013;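 active = inhibition above mean plus 3 SD of compounds lying within the high and low control bounds, cut at about 19% in these data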;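 also: 0% = median of test compound wells and 100% = no enzyme DMSO wells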
Target sequence (Q9NZ20 whole entry, looked up): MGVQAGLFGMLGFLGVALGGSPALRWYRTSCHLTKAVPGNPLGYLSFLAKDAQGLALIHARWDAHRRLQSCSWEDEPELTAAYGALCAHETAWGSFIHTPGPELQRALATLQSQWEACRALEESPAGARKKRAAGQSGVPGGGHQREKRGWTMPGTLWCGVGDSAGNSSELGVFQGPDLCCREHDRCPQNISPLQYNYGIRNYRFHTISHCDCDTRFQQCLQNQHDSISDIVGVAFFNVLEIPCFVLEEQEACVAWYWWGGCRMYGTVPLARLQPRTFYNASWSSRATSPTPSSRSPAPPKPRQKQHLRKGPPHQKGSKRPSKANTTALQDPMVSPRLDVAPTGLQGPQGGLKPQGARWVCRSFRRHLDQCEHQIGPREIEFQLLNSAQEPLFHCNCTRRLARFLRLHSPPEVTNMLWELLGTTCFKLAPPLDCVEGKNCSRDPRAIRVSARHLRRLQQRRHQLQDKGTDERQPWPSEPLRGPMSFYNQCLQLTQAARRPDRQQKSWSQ
TAG inh: inhibitors of triacylglycerol accumulation, primary screen, cell-based, uHTS, fluorescence, H9c2; 230,000 compounds, 0.66% hits; AID 651582, 2012; inhibition, % at 12.5 µM; H9c2 cells, Nile Red lipid (TAG) fluorescence; cells loaded with 200 µM oleic acid;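 active = pattern-corrected inhibition of lipid staining of at least 50% with the nuclear-stain viability signal not falling by more than 50%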;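 also: 0% = DMSO wells and 100% = triacsin C control wells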
* marks the source's active call; other numbers are inactive results; ! = a repeat was not active.

What do the screens show for `O=C(CCl)N=c1sccn1Cc1ccc(Cl)cc1Cl`?
Efflux pump mplx: 0; MT1-MMP act inh: -28; HGIII-sPLA2 inh: -3; TAG inh: 59*

Results for CC(=O)CCN1CCSCCS1(=O)=O ?
HGIII-sPLA2 inh: -2

What do the screens show for `C=C(C)CN=c1scc(C)n1/N=C/c1ccco1`?
Efflux pump mplx: 0; MT1-MMP act inh: -1; HGIII-sPLA2 inh: 4; TAG inh: 6

How did CCN(CC)C(=O)[C@H]1C[C@H](CC(=O)NCCN2CCOCC2)C(=O)N2CCc3c([nH]c4cc(CCC(=O)N(C)C)ccc34)[C@]12C do in these assays?
Efflux pump mplx: 0; MT1-MMP act inh: 1; HGIII-sPLA2 inh: -6; TAG inh: 8

What do the screens show for `CC(C)c1ccc(NC(=O)Nc2nc(CN)cs2)cc1`?
MT1-MMP act inh: -4; HGIII-sPLA2 inh: 15; TAG inh: 9

Results for O=c1c(N=Nc2ccc(O)cc2)c(-c2ccccc2)[nH]n1-c1ccc([N+](=O)[O-])cc1 ?
Efflux pump mplx: 0; MT1-MMP act inh: 21; HGIII-sPLA2 inh: 4; TAG inh: 88*

Results for CCN(Cc1ccc2c(c1)OCCO2)C(=O)CSc1nc(C)nc2sc(C)c(C)c12 ?
Efflux pump mplx: 0; MT1-MMP act inh: 2; HGIII-sPLA2 inh: 13; TAG inh: -18

How did Cc1ccc(C(C)C)c(OCC(=O)NN=C(CCl)CCl)c1 do in these assays?
Efflux pump mplx: 0

Results for COC(=O)[C@@H](NC(=O)c1ccc(OC2CCN(Cc3ccccn3)CC2)cc1)C(C)C ?
Efflux pump mplx: 0; MT1-MMP act inh: 1; HGIII-sPLA2 inh: 7

Results for C#CCOCCOCCOCCNc1nc(N2CCN(C(=O)CCCCCCCCCCNC(=O)[C@H](CCCCN)n3cc(C[C@@H](C)CC)nn3)CC2)nc(N2CCN(C(=O)CCCCCCCCCCNC(=O)[C@H](CCCCN)n3cc(C[C@@H](C)CC)nn3)CC2)n1 ?
Efflux pump mplx: 0; MT1-MMP act inh: -7; TAG inh: 88*

Results for CNc1ccc(C=C2C=Cc3ccccc32)cc1 ?
MT1-MMP act inh: -2; HGIII-sPLA2 inh: 25*; TAG inh: 5

Results for COCC(C)N1C(=O)Cc2c1nc(N)c1c(N)nc(N3CCN(c4ccccc4F)CC3)c(C#N)c21 (configuration not stated) ?
Efflux pump mplx: 0; MT1-MMP act inh: 0; HGIII-sPLA2 inh: 25*; TAG inh: 3

Results for CCc1ccc(N2CN(Cc3cccnc3)CNC2=S)cc1 ?
Efflux pump mplx: 0; MT1-MMP act inh: 3; HGIII-sPLA2 inh: 15; TAG inh: -3

How did COc1cccc(CN(C)CC(=O)Nc2ccccc2C(C)C)c1 do in these assays?
Efflux pump mplx: 0; MT1-MMP act inh: -3; HGIII-sPLA2 inh: 4; TAG inh: -34

Results for O=C(Nc1ccc(C(F)(F)F)cc1)OC1CC2CC1[C@H]1CCCCN1[C@H]2Cc1ccccc1 (some centres not stated) ?
HGIII-sPLA2 inh: 1

What do the screens show for `CC(=NCCc1c(C)[nH]c2ccc(OCc3ccccc3)cc12)C1=C(O)CC(c2ccccc2)CC1=O` (configuration not stated)?
Efflux pump mplx: 0; MT1-MMP act inh: -8; HGIII-sPLA2 inh: 2; TAG inh: 9

Results for COc1cc(-c2nc(-c3ccc(NC(=O)c4ccc5c(c4)OCO5)cc3)no2)cc(OC)c1OC ?
Efflux pump mplx: 0; MT1-MMP act inh: 0; HGIII-sPLA2 inh: 7; TAG inh: 93*

How did Cc1cccc(OCc2n(CC(=O)OC3CC(C)CCC3C(C)C)c3ccccc3[n+]2C)c1 (configuration not stated) do in these assays?
Efflux pump mplx: 0; MT1-MMP act inh: -48; TAG inh: 98*

Results for O=C(Nc1cccc2ccccc12)c1ccc([N+](=O)[O-])o1 ?
Efflux pump mplx: 0; MT1-MMP act inh: 4; HGIII-sPLA2 inh: 5

How did CCC(=O)Nc1ccc(C(=O)Cn2ncc(Cl)c(Cl)c2=O)cc1 do in these assays?
Efflux pump mplx: 0; MT1-MMP act inh: -1; HGIII-sPLA2 inh: -14; TAG inh: 61*

How did CC(C)OC(=O)c1ccc(NCc2cc(O)ccc2O)cc1 do in these assays?
MT1-MMP act inh: -55; HGIII-sPLA2 inh: 22*; TAG inh: 92

Results for Cc1ccc(S(=O)(=O)N(C)C)cc1NC(=O)c1cc(=O)c2ccccc2o1 ?
Efflux pump mplx: 0; MT1-MMP act inh: 3; HGIII-sPLA2 inh: -1

What do the screens show for `Cc1ccc(-c2ccc(/C=C(\C#N)C(=O)Nc3cc(C)nn3-c3ccccc3)o2)cc1`?
Efflux pump mplx: 1.5*

How did COc1ccc(C(=O)N/N=C/c2sc3ccccc3c2O)cc1 do in these assays?
Efflux pump mplx: 0; MT1-MMP act inh: -80

Results for CC(OC(=O)c1ccc(S(C)(=O)=O)c([N+](=O)[O-])c1)C(=O)NC1C2CC3CC(C2)CC1C3 (configuration not stated) ?
MT1-MMP act inh: 2; HGIII-sPLA2 inh: 6; TAG inh: 65*

Results for Cc1ccc(-c2cc(N)n(-c3ccc(F)cc3)n2)cc1 ?
Efflux pump mplx: 0; MT1-MMP act inh: 0; HGIII-sPLA2 inh: 9; TAG inh: -3

Results for CCC(=O)OCC(=O)N=c1sccn1Cc1ccccc1Cl ?
Efflux pump mplx: 0; MT1-MMP act inh: 3; HGIII-sPLA2 inh: 8; TAG inh: 1

What do the screens show for `CCOC(=O)c1ccc(NC(=O)Cn2ncc(Cl)c(Cl)c2=O)cc1`?
Efflux pump mplx: 0; MT1-MMP act inh: -6; HGIII-sPLA2 inh: 3; TAG inh: 55*

How did COc1ccccc1-c1cc(C(=O)NC2CCN(C)CC2)c2ccc(Cl)c(C)c2n1 do in these assays?
Efflux pump mplx: 1.6*; MT1-MMP act inh: -2; HGIII-sPLA2 inh: 3; TAG inh: 103*

How did COCC1CCN(C(=O)c2ccc3nc(Cc4cccc(Cl)c4)oc3c2)CC1 do in these assays?
MT1-MMP act inh: 2; HGIII-sPLA2 inh: -67; TAG inh: 1

What do the screens show for `Cc1cccc(NC(=S)N=Nc2c(O)[nH]c3ccccc23)c1`?
Efflux pump mplx: 0; MT1-MMP act inh: 8; HGIII-sPLA2 inh: 20*; TAG inh: 15

How did Cc1ccc(S(=O)(=O)N2CCN(S(=O)(=O)c3ccccc3Br)CC2)cc1 do in these assays?
Efflux pump mplx: 0; MT1-MMP act inh: -3; HGIII-sPLA2 inh: 1; TAG inh: 9

What do the screens show for `CCN(CC)S(=O)(=O)c1ccc2c(c1)C(=NO)c1cc(S(=O)(=O)N(CC)CC)ccc1-2`?
Efflux pump mplx: 0; MT1-MMP act inh: -54; HGIII-sPLA2 inh: 1; TAG inh: 53*

How did COc1ccc(/C=N/NC(=O)COc2ccccc2-c2ccccc2)cc1 do in these assays?
Efflux pump mplx: 0; MT1-MMP act inh: 12; HGIII-sPLA2 inh: -12; TAG inh: 59*

What do the screens show for `COc1ccc(CNS(=O)(=O)c2cc3c(cc2Br)CC(C)N3C(C)=O)cc1` (configuration not stated)?
HGIII-sPLA2 inh: -3

Results for O=C(COC(=O)c1nc(Cl)ccc1Cl)Nc1cccc(S(=O)(=O)N2CCOCC2)c1 ?
MT1-MMP act inh: 0; HGIII-sPLA2 inh: -4; TAG inh: 0

What do the screens show for `COc1cc(C(=O)NC2CCN(C)CC2)ccc1Nc1ncc2c(n1)N(C1CCCC1)CCC(=O)N2C(C)C`?
MT1-MMP act inh: 13; TAG inh: 58*
